ChEMBL document CHEMBL1764974, “The discovery of phthalazinone-based human H1 and H3 single-ligand antagonists suitable for intranasal administration for the treatment of allergic rhinitis” (J Med Chem, 2011)
One block for each compound: values may come before it.

How the values were obtained:
[1] = target: Histamine H3 receptor (Homo sapiens, UniProt Q9Y5N1); experiment: Antagonist activity at human recombinant histamine H3 receptor expressed in CHO cells assessed as inhibition of histamine-induced GTP-gammaS binding; format: functional, cell-based
Chain of Histamine H3 receptor (Q9Y5N1 whole entry): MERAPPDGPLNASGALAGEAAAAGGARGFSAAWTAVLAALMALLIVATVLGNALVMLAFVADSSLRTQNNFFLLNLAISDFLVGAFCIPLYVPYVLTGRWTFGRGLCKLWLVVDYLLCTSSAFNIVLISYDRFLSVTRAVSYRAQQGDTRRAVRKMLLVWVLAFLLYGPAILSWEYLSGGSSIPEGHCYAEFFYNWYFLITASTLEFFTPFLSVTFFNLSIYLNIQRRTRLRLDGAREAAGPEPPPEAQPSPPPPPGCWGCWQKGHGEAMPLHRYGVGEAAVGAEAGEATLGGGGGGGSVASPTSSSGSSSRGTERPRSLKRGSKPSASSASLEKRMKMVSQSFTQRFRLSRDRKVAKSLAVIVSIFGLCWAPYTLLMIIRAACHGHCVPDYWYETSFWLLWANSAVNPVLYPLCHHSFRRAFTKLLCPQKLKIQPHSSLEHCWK
Outline: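 Membranes from CHO cells transfected with cloned human H3 receptor; reduction of histamine-stimulated GTPγS binding, detected by scintillation proximity.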

[2] = target: T1, Alpha-1A adrenergic receptor (Homo sapiens, UniProt P35348); experiment: Binding affinity to human adrenergic alpha1A receptor expressed in rat intact fibroblasts
T1 sequence (P35348 whole entry): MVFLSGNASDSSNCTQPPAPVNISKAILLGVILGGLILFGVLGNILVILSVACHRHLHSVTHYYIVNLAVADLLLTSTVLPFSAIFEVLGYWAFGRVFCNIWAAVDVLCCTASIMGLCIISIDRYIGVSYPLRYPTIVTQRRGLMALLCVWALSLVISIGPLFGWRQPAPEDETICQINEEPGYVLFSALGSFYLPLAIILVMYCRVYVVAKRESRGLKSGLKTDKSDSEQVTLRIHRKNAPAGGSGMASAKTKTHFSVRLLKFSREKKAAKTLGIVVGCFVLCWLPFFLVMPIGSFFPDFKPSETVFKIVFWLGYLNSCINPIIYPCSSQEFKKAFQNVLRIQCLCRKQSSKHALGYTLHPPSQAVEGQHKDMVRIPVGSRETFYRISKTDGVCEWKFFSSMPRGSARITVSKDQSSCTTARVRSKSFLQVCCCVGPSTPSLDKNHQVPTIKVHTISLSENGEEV

[3] = target: T2, Alpha-1B adrenergic receptor (Homo sapiens, UniProt P35368); experiment: Binding affinity to human adrenergic Alpha-1B receptor expressed in rat intact fibroblasts
T2 sequence (P35368 whole entry): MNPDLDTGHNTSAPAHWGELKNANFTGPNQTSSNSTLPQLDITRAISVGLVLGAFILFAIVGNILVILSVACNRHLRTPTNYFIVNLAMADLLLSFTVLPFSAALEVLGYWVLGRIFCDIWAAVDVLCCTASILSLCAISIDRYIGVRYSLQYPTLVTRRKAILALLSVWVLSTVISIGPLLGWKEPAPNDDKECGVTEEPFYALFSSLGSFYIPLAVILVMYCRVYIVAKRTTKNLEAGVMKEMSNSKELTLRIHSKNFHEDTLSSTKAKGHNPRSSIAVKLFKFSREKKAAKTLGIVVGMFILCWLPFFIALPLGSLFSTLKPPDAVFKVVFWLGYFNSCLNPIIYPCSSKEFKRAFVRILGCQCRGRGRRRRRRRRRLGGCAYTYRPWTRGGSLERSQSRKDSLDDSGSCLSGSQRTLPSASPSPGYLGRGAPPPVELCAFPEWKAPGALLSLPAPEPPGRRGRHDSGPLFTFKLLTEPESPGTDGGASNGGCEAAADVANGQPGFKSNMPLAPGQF
Outline: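 Plate-based calcium imaging in intact Rat1 fibroblasts expressing the human α1B adrenoceptor.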

[4] = Clearance in CD rat at 3 mg/kg, po and 1 mg/kg, iv; format: ADME, organism-based; conditions: in vivo
Outline: (§1)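 Male CD rats dosed 3.0 mg/kg po and 1.0 mg/kg iv, groups of 3 or 7 animals. Clearance, Vss, t1/2 and F are reported with ranges, and clearance is also expressed as % of liver blood flow.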

[5] = Clearance in Beagle dog at 2 mg/kg, po and 1 mg/kg, iv; format: ADME, organism-based, Canis lupus familiaris; conditions: in vivo
[6] = Volume of distribution at steady state in CD rat at 3 mg/kg, po and 1 mg/kg, iv; format: ADME, organism-based; conditions: in vivo, read-out: Vdss; outline: as §1
[7] = Volume of distribution at steady state in Beagle dog at 2 mg/kg, po and 1 mg/kg, iv; format: ADME, organism-based, Canis lupus familiaris; conditions: in vivo, read-out: Vdss
[8] = Half life in CD rat at 3 mg/kg, po and 1 mg/kg, iv; format: ADME, organism-based; conditions: in vivo; outline: as §1
[9] = Half life in Beagle dog at 2 mg/kg, po and 1 mg/kg, iv; format: ADME, organism-based, Canis lupus familiaris; conditions: in vivo
[10] = system: Rattus norvegicus; experiment: Liver blood flow in CD rat at 3 mg/kg, po and 1 mg/kg, iv; format: ADME, organism-based; conditions: in vivo; outline: as §1
[11] = Oral bioavailability in CD rat at 3 mg/kg; format: ADME, organism-based; conditions: in vivo; outline: as §1
[12] = Oral bioavailability in Beagle dog at 2 mg/kg; format: ADME, organism-based, Canis lupus familiaris; conditions: in vivo
[13] = Bioavailability in intranasally dosed human; format: ADME, organism-based; conditions: in vivo, inhaled or intranasal
[14] = Ratio of drug level in brain to blood in CD rat at 1 mg/kg, iv; format: ADME, organism-based; design: dose 1 mg/kg, route intravenous; conditions: read-out: BBR
[15] = target: Cytochrome P450 2D6 (Homo sapiens, UniProt P10635); experiment: Inhibition of CYP2D6; format: ADME
Chain of Cytochrome P450 2D6 (P10635 whole entry): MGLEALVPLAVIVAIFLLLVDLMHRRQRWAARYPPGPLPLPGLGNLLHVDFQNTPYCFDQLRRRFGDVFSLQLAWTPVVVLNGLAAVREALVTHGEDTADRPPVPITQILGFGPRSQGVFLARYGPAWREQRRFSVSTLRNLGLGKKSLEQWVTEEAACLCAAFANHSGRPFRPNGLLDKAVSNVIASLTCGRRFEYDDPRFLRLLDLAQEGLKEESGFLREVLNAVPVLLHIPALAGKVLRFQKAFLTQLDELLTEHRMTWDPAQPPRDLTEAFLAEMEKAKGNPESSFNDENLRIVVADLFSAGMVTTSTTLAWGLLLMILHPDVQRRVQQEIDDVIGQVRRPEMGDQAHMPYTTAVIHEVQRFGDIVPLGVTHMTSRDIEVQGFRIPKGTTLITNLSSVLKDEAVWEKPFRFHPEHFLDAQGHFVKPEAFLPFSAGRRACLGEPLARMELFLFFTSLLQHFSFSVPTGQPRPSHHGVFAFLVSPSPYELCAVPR

[16] = system: Cavia porcellus; experiment: Antiallergic rhinitis activity in conscious guinea pig assessed as duration of inhibition of histamine-induced nasal congestion at 1 mg/ml administered intranasally; format: functional
[17] = Lipophilicity, log D of the compound; format: physicochemical; conditions: octanol/water; read-out: logD
[18] = Solubility of the compound in phosphate buffered saline at pH 7.4; format: physicochemical
[19] = target: T3, Histamine H1 receptor (Homo sapiens, UniProt P35367); experiment: Antagonist activity at human recombinant histamine H1 receptor expressed in intact CHO cells assessed as inhibition of histamine-induced cellular calcium mobilization by FLIPR assay; format: functional, cell-based
T3 sequence (P35367 whole entry): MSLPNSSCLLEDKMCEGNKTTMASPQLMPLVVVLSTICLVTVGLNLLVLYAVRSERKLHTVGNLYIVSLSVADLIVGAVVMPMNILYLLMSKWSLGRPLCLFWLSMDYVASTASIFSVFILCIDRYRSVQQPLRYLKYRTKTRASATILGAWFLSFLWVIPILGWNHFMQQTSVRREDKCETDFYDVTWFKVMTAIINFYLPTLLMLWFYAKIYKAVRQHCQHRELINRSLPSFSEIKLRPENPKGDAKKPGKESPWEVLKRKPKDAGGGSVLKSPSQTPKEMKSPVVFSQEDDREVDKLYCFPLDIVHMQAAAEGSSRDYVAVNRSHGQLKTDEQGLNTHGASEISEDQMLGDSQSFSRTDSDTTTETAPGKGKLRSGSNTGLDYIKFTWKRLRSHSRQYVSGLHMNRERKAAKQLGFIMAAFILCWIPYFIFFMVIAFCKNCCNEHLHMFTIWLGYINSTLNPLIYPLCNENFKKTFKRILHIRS
Outline: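 Human recombinant H1 receptor in intact CHO cells; inhibition of agonist-induced calcium mobilization read with Fluo-4AM in FLIPR. EC50 came from a four-parameter logistic fit, and pA2 = log(DR−1) − log[B], where DR is the EC50 ratio versus control.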

[20] = target: T3, Histamine H1 receptor; experiment: Antagonist activity at human recombinant histamine H1 receptor expressed in intact CHO cells assessed as inhibition of histamine-induced cellular calcium mobilization at 100 nM after 30 mins by FLIPR assay; format: functional, cell-based; conditions: read-out: pA2 (converted)
Outline: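 Intact CHO cells expressing recombinant human H1; Fluo-4AM calcium dye read on FLIPR. Histamine concentration-response curves run without or with antagonist at a single 100 nM, 30 min incubation. EC50 from four-parameter logistic fit; pA2 = log(DR-1) - log[B], DR being EC50 with antagonist over control EC50.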

[21] = target: T4, Voltage-gated inwardly rectifying potassium channel KCNH2 (Homo sapiens, UniProt Q12809); experiment: Displacement of labeled dofetilide human ERG
T4 sequence (Q12809 whole entry): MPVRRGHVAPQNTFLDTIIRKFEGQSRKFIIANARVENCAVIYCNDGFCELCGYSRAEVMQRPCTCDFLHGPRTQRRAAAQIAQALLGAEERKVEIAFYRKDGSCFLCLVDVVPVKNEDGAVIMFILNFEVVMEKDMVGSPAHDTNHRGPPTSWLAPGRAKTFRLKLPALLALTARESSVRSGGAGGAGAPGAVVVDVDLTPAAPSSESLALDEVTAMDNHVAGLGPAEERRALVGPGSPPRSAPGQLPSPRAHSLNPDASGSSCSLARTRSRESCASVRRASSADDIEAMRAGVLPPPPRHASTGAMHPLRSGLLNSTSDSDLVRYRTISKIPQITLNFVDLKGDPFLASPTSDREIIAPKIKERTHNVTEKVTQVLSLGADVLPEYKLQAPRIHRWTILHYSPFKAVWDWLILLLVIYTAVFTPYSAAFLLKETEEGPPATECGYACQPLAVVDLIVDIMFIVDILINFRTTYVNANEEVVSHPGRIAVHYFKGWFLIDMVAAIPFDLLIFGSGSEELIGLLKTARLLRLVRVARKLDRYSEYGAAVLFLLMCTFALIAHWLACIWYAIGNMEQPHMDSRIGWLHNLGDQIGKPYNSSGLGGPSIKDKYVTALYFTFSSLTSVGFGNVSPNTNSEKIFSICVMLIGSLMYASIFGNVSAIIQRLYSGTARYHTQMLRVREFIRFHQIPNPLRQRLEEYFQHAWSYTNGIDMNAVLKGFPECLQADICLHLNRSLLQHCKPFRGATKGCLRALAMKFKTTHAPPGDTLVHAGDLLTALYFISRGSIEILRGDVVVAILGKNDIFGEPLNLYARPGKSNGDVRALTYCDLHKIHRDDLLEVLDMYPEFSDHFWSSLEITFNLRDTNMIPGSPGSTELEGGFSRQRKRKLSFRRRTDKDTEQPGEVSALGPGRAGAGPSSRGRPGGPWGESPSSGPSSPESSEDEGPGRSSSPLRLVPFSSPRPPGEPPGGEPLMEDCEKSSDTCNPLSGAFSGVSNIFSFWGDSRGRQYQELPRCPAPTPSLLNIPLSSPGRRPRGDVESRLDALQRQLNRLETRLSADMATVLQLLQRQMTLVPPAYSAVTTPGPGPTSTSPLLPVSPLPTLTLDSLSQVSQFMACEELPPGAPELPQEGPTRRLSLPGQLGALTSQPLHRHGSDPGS

[22] = target: Histamine H2 receptor (Homo sapiens, UniProt P25021); experiment: Binding affinity to human histamine H2 receptor
Chain of Histamine H2 receptor (P25021 whole entry): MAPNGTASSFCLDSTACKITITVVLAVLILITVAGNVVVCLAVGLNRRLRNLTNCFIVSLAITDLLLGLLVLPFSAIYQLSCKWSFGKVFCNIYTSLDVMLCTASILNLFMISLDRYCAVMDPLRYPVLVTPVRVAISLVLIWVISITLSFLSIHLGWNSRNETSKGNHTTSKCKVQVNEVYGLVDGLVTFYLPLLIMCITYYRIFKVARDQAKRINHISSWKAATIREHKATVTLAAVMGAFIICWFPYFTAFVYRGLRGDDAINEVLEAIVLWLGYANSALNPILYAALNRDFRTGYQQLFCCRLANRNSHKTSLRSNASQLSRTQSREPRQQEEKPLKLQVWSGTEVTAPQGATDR

[23] = target: Histamine H4 receptor (Homo sapiens, UniProt Q9H3N8); experiment: Binding affinity to human histamine H4 receptor
[24] = target: T4, Voltage-gated inwardly rectifying potassium channel KCNH2; experiment: Inhibition of human ERG by patch clamp assay
[25] = system: Heart; experiment: Cardiotoxicity in rabbit heart assessed as induction of QT interval prolongation; format: toxicity, tissue-based, Oryctolagus cuniculus
[26] = system: Liver microsomes; experiment: Metabolic stability in human liver microsomes; format: ADME, Microsome
[27] = system: Hepatocyte; experiment: Metabolic stability in human hepatocytes; format: ADME, cell-based
[28] = system: Liver microsomes; experiment: Metabolic stability in rat liver microsomes; format: ADME, Microsome
[29] = system: Liver; experiment: Metabolic stability in dog liver microsomes; format: ADME, Canis lupus familiaris, Microsome
[30] = Clearance in Beagle dog at 3 mg/kg, po and 1 mg/kg, iv; format: ADME, organism-based, Canis lupus familiaris; conditions: in vivo
Outline: (§2)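 Male Beagle dogs (n = 3) dosed 3.0 mg/kg po and 1.0 mg/kg iv. Clearance, Vss, t1/2 and F are given with ranges, and clearance as % of liver blood flow. Unchanged drug excreted in urine was measured over 24 h.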

[31] = Volume of distribution at steady state in Beagle dog at 3 mg/kg, po and 1 mg/kg, iv; format: ADME, organism-based, Canis lupus familiaris; conditions: in vivo, read-out: Vdss; outline: as §2
[32] = Half life in Beagle dog at 3 mg/kg, po and 1 mg/kg, iv; format: ADME, organism-based, Canis lupus familiaris; conditions: in vivo; outline: as §2
[33] = system: Canis familiaris; experiment: Liver blood flow in Beagle dog at 3 mg/kg, po and 1 mg/kg, iv; format: ADME, organism-based, Canis lupus familiaris; conditions: in vivo; outline: as §2
[34] = Oral bioavailability in Beagle dog at 3 mg/kg; format: ADME, organism-based, Canis lupus familiaris; conditions: in vivo; outline: as §2
[35] = Unchanged drug level in Beagle dog urine at 3 mg/kg, po and 1 mg/kg, iv after 24 hrs; format: ADME, organism-based, Canis lupus familiaris; conditions: read-out: Activity; outline: as §2
[36] = target: T5, Cytochrome P450 1A2 (Homo sapiens, UniProt P05177); experiment: Inhibition of CYP1A2; format: ADME
T5 sequence (P05177 whole entry): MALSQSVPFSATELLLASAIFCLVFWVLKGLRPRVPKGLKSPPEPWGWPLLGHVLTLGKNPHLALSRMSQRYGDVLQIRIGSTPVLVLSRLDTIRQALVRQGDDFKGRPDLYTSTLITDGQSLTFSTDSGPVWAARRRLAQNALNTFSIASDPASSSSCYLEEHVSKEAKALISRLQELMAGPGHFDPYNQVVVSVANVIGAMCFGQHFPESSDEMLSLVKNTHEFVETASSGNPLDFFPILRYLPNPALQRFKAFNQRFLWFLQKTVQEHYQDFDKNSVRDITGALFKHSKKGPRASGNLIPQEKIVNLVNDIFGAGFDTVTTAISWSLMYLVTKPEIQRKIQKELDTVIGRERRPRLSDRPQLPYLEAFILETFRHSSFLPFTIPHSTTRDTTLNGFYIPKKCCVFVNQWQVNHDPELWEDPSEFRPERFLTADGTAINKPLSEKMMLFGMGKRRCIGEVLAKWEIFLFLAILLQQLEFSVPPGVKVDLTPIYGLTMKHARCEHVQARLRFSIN

[37] = target: Cytochrome P450 2C9 (Homo sapiens, UniProt P11712); experiment: Inhibition of CYP2C9; format: ADME
Chain of Cytochrome P450 2C9 (P11712 whole entry): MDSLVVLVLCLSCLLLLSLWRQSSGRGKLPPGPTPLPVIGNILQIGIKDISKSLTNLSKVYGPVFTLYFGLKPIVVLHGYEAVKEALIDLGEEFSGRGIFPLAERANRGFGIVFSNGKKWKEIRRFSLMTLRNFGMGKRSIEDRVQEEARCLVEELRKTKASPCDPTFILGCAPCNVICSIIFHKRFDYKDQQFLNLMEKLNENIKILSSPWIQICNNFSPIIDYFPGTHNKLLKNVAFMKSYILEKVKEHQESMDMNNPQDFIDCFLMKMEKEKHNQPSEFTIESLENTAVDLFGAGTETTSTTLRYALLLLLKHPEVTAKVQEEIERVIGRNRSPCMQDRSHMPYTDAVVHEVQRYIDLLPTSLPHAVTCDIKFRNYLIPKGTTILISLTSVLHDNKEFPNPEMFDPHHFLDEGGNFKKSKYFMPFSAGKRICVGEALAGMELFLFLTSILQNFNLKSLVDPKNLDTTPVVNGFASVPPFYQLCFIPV

[38] = target: Cytochrome P450 2C19 (Homo sapiens, UniProt P33261); experiment: Inhibition of CYP2C19; format: ADME
Chain of Cytochrome P450 2C19 (P33261 whole entry): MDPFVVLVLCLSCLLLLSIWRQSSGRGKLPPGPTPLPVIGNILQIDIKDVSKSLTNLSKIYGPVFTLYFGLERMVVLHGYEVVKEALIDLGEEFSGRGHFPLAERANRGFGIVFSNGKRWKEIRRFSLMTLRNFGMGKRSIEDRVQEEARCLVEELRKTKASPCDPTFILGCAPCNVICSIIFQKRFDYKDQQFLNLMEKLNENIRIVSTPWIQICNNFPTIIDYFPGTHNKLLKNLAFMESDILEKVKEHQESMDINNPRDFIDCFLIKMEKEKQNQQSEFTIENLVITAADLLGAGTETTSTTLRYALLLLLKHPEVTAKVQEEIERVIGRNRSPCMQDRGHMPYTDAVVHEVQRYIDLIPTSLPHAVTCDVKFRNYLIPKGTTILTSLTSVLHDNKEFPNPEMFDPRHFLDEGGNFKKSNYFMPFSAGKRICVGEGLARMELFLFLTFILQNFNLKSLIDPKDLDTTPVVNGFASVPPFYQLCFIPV

[39] = target: Cytochrome P450 3A4 (Homo sapiens, UniProt P08684); experiment: Inhibition of CYP3A4; format: ADME
Chain of Cytochrome P450 3A4 (P08684 whole entry): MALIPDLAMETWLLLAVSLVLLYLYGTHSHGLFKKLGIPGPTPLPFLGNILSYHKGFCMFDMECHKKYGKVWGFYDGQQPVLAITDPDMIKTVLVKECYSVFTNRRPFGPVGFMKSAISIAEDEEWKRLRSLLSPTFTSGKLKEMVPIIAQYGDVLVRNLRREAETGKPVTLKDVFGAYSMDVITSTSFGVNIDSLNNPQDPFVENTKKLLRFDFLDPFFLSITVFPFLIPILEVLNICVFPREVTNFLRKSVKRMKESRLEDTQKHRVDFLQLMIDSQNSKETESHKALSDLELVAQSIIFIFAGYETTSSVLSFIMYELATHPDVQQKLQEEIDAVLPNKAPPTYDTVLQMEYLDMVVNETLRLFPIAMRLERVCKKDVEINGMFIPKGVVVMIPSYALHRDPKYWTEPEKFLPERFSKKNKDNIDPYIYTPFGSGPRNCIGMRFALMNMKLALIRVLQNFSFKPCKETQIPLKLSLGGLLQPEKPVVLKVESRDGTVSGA

[40] = system: Cavia porcellus; experiment: Antiallergic rhinitis activity in conscious guinea pig assessed as duration of inhibition of histamine-induced nasal congestion at 0.1 to 1 mg/ml administered intranasally; format: functional

Ki [1]: 158 nM
Ki [2]: 50.1 nM
Ki [3]: 50.1 nM
clearance [4]: 35 mL/min/kg
clearance [5]: 22 mL/min/kg
Vd [6]: 1.8 L/kg
Vd [7]: 4.9 L/kg
half-life [8]: 1 h
half-life [9]: 3.2 h
LBF [10]: 41%
bioavailability [11]: 7%
bioavailability [12]: 46%
bioavailability [13]: 40%
Kp [14]: 7.5
IC50 [15]: 1000 nM
Compound: CN1CCCC(n2nc(Cc3ccc(Cl)cc3)c3ccccc3c2=O)CC1 (racemic) [AZELASTINE]
Time [16]: <24 h

logD [17]: 2.25
solubility [18]: 144 µg/mL
Compound: CN1CCCC(n2nc(Cc3ccc(Cl)cc3)c3ccccc3c2=O)CC1.Cl (racemic) [AZELASTINE HYDROCHLORIDE]

Ki [19]: 10 nM
Ki [2]: 39.8 nM
Ki [3]: 31.6 nM
Kb [20]: 0.794 nM
IC50 [22]: 10000 nM
IC50 [23]: 10000 nM
Stability [26]: Stable
Stability [27]: Unstable
Stability [28]: Stable
Stability [29]: Stable
clearance [4]: 30 mL/min/kg
clearance [30]: 27 mL/min/kg
Vd [6]: 3.9 L/kg
Vd [31]: 22 L/kg
half-life [8]: 2.2 h
half-life [32]: 9.4 h
LBF [10]: 35%
LBF [33]: 87%
bioavailability [11]: 4%
bioavailability [34]: 19%
dose excreted at 24 h [35]: < 1%
Kp [14]: 0.6
IC50 [15]: 40 nM
IC50 [36]: > 3000 nM
IC50 [37]: > 3000 nM
IC50 [38]: > 3000 nM
IC50 [39]: 300 nM
Compound: O=c1c2ccccc2c(Cc2ccc(Cl)cc2)nn1C[C@H]1CCCN1CCCCc1ccc(OCCCN2CCCCCC2)cc1 [GSK-1004723]
IC50 [21]: 50.1 nM
inhibition (INH) [24]: Active
Activity [25]: Non-toxic
Time [40]: 72 h
